Test results published in ChEMBL document CHEMBL1129639, “Synthesis and cardiotonic activity of novel pyrimidine derivatives: crystallographic and quantum chemical studies” (J Med Chem, 1996).

Assays:
Cavia porcellus [1] = organism: Cavia porcellus; test: Effect on the frequency rate of spontaneously beating atria from Reserpine-treated guinea pigs as percentage variation from the control at concentration of 10E-6 M; format: functional
Method in brief: (§1)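 Atria from reserpine-treated guinea pigs (reserpine 2 mg/kg ip, 48 and 24 h before death; only tyramine-unresponsive preparations used). Bath solution at 29 °C, gassed 95% O2/5% CO2, pH 7.5, resting tension […]. After 90 min equilibration, compound added cumulatively, 5 min per concentration. Isometric developed-tension amplitude or beating rate given as % variation from untreated control. Mean ± SEM, 6-10 assays.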

Cavia porcellus [2] = organism: Cavia porcellus; test: Compound was evaluated for its effect on the frequency rate of spontaneously beating atria from Reserpine-treated guinea pigs as percentage variation from the control at concentration of 3 x 10E-4 M; format: functional; method in brief: as §1
Cavia porcellus [3] = organism: Cavia porcellus; test: Effect on the contractile force of spontaneously beating atria from Reserpine-treated guinea pigs as percentage variation from the control at concentration of 10E-5 M; format: functional; method in brief: as §1
Cavia porcellus [4] = organism: Cavia porcellus; test: Effect on the frequency rate of spontaneously beating atria from Reserpine-treated guinea pigs as percentage variation from the control at concentration of 10E-4 M; format: functional; method in brief: as §1
Cavia porcellus [5] = organism: Cavia porcellus; test: Compound was evaluated for its effect on the frequency rate of spontaneously beating atria from Reserpine-treated guinea pigs as percentage variation from the control at concentration of 3 x 10E-6 M; format: functional; method in brief: as §1
Cavia porcellus [6] = organism: Cavia porcellus; test: Effect on the contractile force of spontaneously beating atria from Reserpine-treated guinea pigs as percentage variation from the control at concentration of 10E-3 M; format: functional; method in brief: as §1
Cavia porcellus [7] = organism: Cavia porcellus; test: Effect on the contractile force of spontaneously beating atria from Reserpine-treated guinea pigs as percentage variation from the control at concentration of 3 x 10E-5 M; format: functional; method in brief: as §1
Cavia porcellus [8] = organism: Cavia porcellus; test: Effect on the contractile force of spontaneously beating atria from Reserpine-treated guinea pigs as percentage variation from the control at concentration of 3 x 10E-4 M; format: functional; method in brief: as §1
Cavia porcellus [9] = organism: Cavia porcellus; test: Effect on the contractile force of spontaneously beating atria from Reserpine treated guinea pigs as percentage variation from the control at concentration of 10E-4 M; format: functional; method in brief: as §1
Cavia porcellus [10] = organism: Cavia porcellus; test: Effect on the frequency rate of spontaneously beating atria from Reserpine-treated guinea pigs as percentage variation from the control at concentration of 10E-5 M; format: functional; method in brief: as §1
Cavia porcellus [11] = organism: Cavia porcellus; test: Effect on the frequency rate of spontaneously beating atria from Reserpine-treated guinea pigs as percentage variation from the control at concentration of 10E-3 M; format: functional; method in brief: as §1
Cavia porcellus [12] = organism: Cavia porcellus; test: Compound was evaluated for its effect on the frequency rate of spontaneously beating atria from Reserpine-treated guinea pigs as percentage variation from the control at concentration of 3 x 10E-5 M; format: functional; method in brief: as §1
Cavia porcellus [13] = organism: Cavia porcellus; test: Effect on the contractile force of spontaneously beating atria from Reserpine-treated guinea pigs as percentage variation from the control at concentration of 3 x 10E-6 M; format: functional; method in brief: as §1
Cavia porcellus [14] = organism: Cavia porcellus; test: Effect on the contractile force of spontaneously beating atria from Reserpine-treated guinea pigs as percentage variation from the control at concentration of 10E-6 M; format: functional; method in brief: as §1
Cavia porcellus [15] = organism: Cavia porcellus; test: Compound was evaluated for its effect on the frequency rate of spontaneously beating atria from Reserpine-treated guinea pigs as percentage variation from the control at different concentration of 10E-4 M; format: functional; method in brief: as §1
Cavia porcellus [16] = organism: Cavia porcellus; test: Compound was evaluated for its effect on the frequency rate of spontaneously beating atria from Reserpine-treated guinea pigs as percentage variation from the control at different concentration of 3 x 10E-4 M; format: functional; method in brief: as §1
Cavia porcellus [17] = organism: Cavia porcellus; test: Compound was evaluated for its effect on the frequency rate of spontaneously beating atria from Reserpine-treated guinea pigs as percentage variation from the control at different concentration of 3 x 10E-5 M; format: functional; method in brief: as §1
Cavia porcellus [18] = organism: Cavia porcellus; test: Compound was evaluated for its effect on the frequency rate of spontaneously beating atria from Reserpine-treated guinea pigs as percentage variation from the control at different concentration of 10E-5 M; format: functional; method in brief: as §1
Cavia porcellus [19] = organism: Cavia porcellus; test: Compound was evaluated for its effect on the frequency rate of spontaneously beating atria from Reserpine-treated guinea pigs as percentage variation from the control at different concentration of 10E-3 M; format: functional; method in brief: as §1
Cavia porcellus [20] = organism: Cavia porcellus; test: Inotropic Response in Electrically Driven Left Atrium from Reserpine-Treated Guinea Pigs in the absence of adenosine deaminase (ADA) at 3 x 10E-6 M; format: functional
Method in brief: (§2)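 Electrically driven left atrium from reserpine-treated guinea pigs (tyramine-unresponsive), 29 °C, pH 7.5, resting tension […], 90 min equilibration. Compound dissolved in DMSO and added cumulatively, 5 min per step. Where used, adenosine deaminase was preincubated 20 min, and basal force was taken after ADA addition. Developed tension given as % change over control. Mean ± SEM of six assays.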

Cavia porcellus [21] = organism: Cavia porcellus; test: Inotropic Response in Electrically Driven Left Atrium from Reserpine-Treated Guinea Pigs in the presence of 2 U/mL of adenosine deaminase (ADA) at 3 x 10E-6 M; format: functional; method in brief: as §2
Cavia porcellus [22] = organism: Cavia porcellus; test: Inotropic effect in electrically driven left atrium from reserpine-treated guinea pigs at concentration of 10E-6 M; format: functional, Cardiac atrium; method in brief: as §2
Cavia porcellus [23] = organism: Cavia porcellus; test: Inotropic Response in Electrically Driven Left Atrium from Reserpine-Treated Guinea Pigs in the absence of adenosine deaminase (ADA) at 10E-4 M; format: functional; method in brief: as §2
Cavia porcellus [24] = organism: Cavia porcellus; test: Inotropic Response in Electrically Driven Left Atrium from Reserpine-Treated Guinea Pigs in the absence of adenosine deaminase (ADA) at 10E-5 M; format: functional; method in brief: as §2
Cavia porcellus [25] = organism: Cavia porcellus; test: Inotropic effect in electrically driven left atrium from reserpine-treated guinea pigs at concentration of 10E-4 M; format: functional, Cardiac atrium; method in brief: as §2
Cavia porcellus [26] = organism: Cavia porcellus; test: Inotropic effect in electrically driven left atrium from reserpine-treated guinea pigs at concentration of 10E-5 M; format: functional, Cardiac atrium; method in brief: as §2
Cavia porcellus [27] = organism: Cavia porcellus; test: Inotropic Response in Electrically Driven Left Atrium from Reserpine-Treated Guinea Pigs in the presence of 2 U/mL of adenosine deaminase (ADA) at 3 x 10E-4 M; format: functional; method in brief: as §2
Cavia porcellus [28] = organism: Cavia porcellus; test: Inotropic effect in electrically driven left atrium from reserpine-treated guinea pigs at concentration of 3 x 10E-6 M; format: functional, Cardiac atrium; method in brief: as §2
Cavia porcellus [29] = organism: Cavia porcellus; test: Inotropic effect in electrically driven left atrium from reserpine-treated guinea pigs at concentration of 3 x 10E-5 M; format: functional, Cardiac atrium; method in brief: as §2
Cavia porcellus [30] = organism: Cavia porcellus; test: Inotropic Response in Electrically Driven Left Atrium from Reserpine-Treated Guinea Pigs in the absence of adenosine deaminase (ADA) at 3 x 10E-4 M; format: functional; method in brief: as §2
Cavia porcellus [31] = organism: Cavia porcellus; test: Inotropic Response in Electrically Driven Left Atrium from Reserpine-Treated Guinea Pigs in the presence of 2 U/mL of adenosine deaminase (ADA) at 3 x 10E-5 M; format: functional; method in brief: as §2
Cavia porcellus [32] = organism: Cavia porcellus; test: Inotropic Response in Electrically Driven Left Atrium from Reserpine-Treated Guinea Pigs in the presence of 2 U/mL of adenosine deaminase (ADA) at 10E-4 M; format: functional; method in brief: as §2
Cavia porcellus [33] = organism: Cavia porcellus; test: Inotropic Response in Electrically Driven Left Atrium from Reserpine-Treated Guinea Pigs in the absence of adenosine deaminase (ADA) at 3 x 10E-5 M; format: functional; method in brief: as §2
Adenosine receptor A1 = biological target: T1, Adenosine receptor A1 (Cavia porcellus, UniProt P47745); test: Inhibition of [3H]-CHA binding to Adenosine A1 receptor in guinea pig heart
T1 sequence (P47745 whole entry): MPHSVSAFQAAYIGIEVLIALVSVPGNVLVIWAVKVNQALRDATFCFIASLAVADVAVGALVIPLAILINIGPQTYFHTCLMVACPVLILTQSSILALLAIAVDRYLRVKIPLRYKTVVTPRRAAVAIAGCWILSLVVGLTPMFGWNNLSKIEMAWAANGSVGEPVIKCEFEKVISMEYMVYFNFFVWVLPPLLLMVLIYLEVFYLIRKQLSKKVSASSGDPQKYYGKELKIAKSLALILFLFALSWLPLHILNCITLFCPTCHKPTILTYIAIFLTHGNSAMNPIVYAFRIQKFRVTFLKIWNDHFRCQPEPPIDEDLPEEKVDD
Method in brief: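 Guinea pig heart membranes prepared in 50 mM Tris-HCl pH 7.4 and pretreated with adenosine deaminase 2 IU/mL for 30 min at 37 °C. Incubated with 1 nM [3H]CHA, membranes from 15 mg tissue, 120 min at 23 °C. Bound ligand separated by GF/B filtration; nonspecific binding defined with (R)-PIA. Six concentrations tested in triplicate; IC50 by probit analysis.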

Cavia porcellus [34] = organism: Cavia porcellus; test: Inotropic Response in Electrically Driven Left Atrium from Reserpine-Treated Guinea Pigs in the presence of 2 U/mL of adenosine deaminase (ADA) at 10E-5 M; format: functional; method in brief: as §2
Cavia porcellus [35] = organism: Cavia porcellus; test: Inotropic effect in electrically driven left atrium from reserpine-treated guinea pigs at concentration of 10E-3 M; format: functional, Cardiac atrium; method in brief: as §2
Cavia porcellus [36] = organism: Cavia porcellus; test: Inotropic Response in Electrically Driven Left Atrium from Reserpine-Treated Guinea Pigs in the presence of 2 U/mL of adenosine deaminase (ADA) at 10E-3 M; format: functional; method in brief: as §2
Cavia porcellus [37] = organism: Cavia porcellus; test: Inotropic Response in Electrically Driven Left Atrium from Reserpine-Treated Guinea Pigs in the absence of adenosine deaminase (ADA) at 10E-3 M; format: functional; method in brief: as §2
Cavia porcellus [38] = organism: Cavia porcellus; test: Inotropic effect in electrically driven left atrium from reserpine-treated guinea pigs at concentration of 3 x 10E-4 M; format: functional, Cardiac atrium; method in brief: as §2

SMILES	Variation (Cavia porcellus [1]) [%]	Variation (Cavia porcellus [2]) [%]	Variation (Cavia porcellus [3]) [%]	Variation (Cavia porcellus [4]) [%]	Variation (Cavia porcellus [5]) [%]	Variation (Cavia porcellus [6]) [%]	Variation (Cavia porcellus [7]) [%]	Variation (Cavia porcellus [8]) [%]	Variation (Cavia porcellus [9]) [%]	Variation (Cavia porcellus [10]) [%]	Variation (Cavia porcellus [11]) [%]	Variation (Cavia porcellus [12]) [%]	Variation (Cavia porcellus [13]) [%]	Variation (Cavia porcellus [14]) [%]	other results
COCc1nc(N(C)C)ncc1C(=O)OC	0	7.14	11.14	7.14	0	25.41	14.95	18.95	16.95	2.85	11.43	3.57	6.93	3.04	
Cc1nc(N(C)C)ncc1C(=O)O	0	6.45	5.18	3.22	6.45	21.96	8.62	15.77	10.82	9.67	-3.12	3.22	3.77	0	
CN(C)c1ncc(C(=O)O)c(C(C)(C)C)n1	0		9.67		3.33	18.64	12.51	14.21	13.23				7.58	3.51	Variation (Cavia porcellus [15]): 3.71%; Variation (Cavia porcellus [16]): 7.42%; Variation (Cavia porcellus [17]): 3.33%; Variation (Cavia porcellus [18]): 3.33%; Variation (Cavia porcellus [19]): 11.11%
CN(C)c1ncc(C(=O)O)c(Cc2ccccc2)n1	0	-5.69	15.24	-5.02	0	88.05	22.89	67.75	35.26	0	-10.25	-3.85	9.37	3.52	Increase (Cavia porcellus [20]): 11.21%; Increase (Cavia porcellus [21]): 0%; Variation (Cavia porcellus [22]): 3.23%; Increase (Cavia porcellus [23]): 44.95%; Increase (Cavia porcellus [24]): 27.41%; Variation (Cavia porcellus [25]): 36.3%; Variation (Cavia porcellus [26]): 16.5%; Increase (Cavia porcellus [27]): 33.3%; Variation (Cavia porcellus [28]): 9.7%; Variation (Cavia porcellus [29]): 24.7%; Increase (Cavia porcellus [30]): 66.21%; Increase (Cavia porcellus [31]): 9.52%; Increase (Cavia porcellus [32]): 19.1%; Increase (Cavia porcellus [33]): 33.61%; IC50 (Adenosine receptor A1): 583 µM; Increase (Cavia porcellus [34]): 4.76%; Variation (Cavia porcellus [35]): 78.6%; Increase (Cavia porcellus [36]): 57.2%; Increase (Cavia porcellus [37]): 88.35%; Variation (Cavia porcellus [38]): 53%
CN(C)c1nccc(Cc2ccccc2)n1	0	-9.09	9.18	-3.03	0	-57.09	3.17	-46.99	-32.51	3.03	-12.12	3.03	10.71	6.43	
CCOC(=O)c1cnc(N(C)C)nc1C(=O)OCC	0	-55.55	0.54	-40.77	0	-100	-5.33	-76.47	-48.31	-4.76	-100	-7.41	2.18	0	
CCCc1ccnc(N(C)C)n1	0	-52.63	3.15	-52.63	-5.29	-91.86	-10.63	-73.58	-64.06	-26.31	-52.63	-31.58	7.18	0	
Nc1cc(-c2ccncc2)c[nH]c1=O [INAMRINONE]	0	7.2	0.52	6.25	0	23.12	4.5	19.03	10.22	0	9.87	1.5	0	0	
Cc1[nH]c(=O)c(C#N)cc1-c1ccncc1 [MILRINONE]	0	42.85	16.31	34.16	0	31.09	30.32	45.62	37.77	15.22	37.2	27.09	0	0	Variation (Cavia porcellus [22]): 0%; Variation (Cavia porcellus [25]): 35.61%; Variation (Cavia porcellus [26]): 13.25%; Variation (Cavia porcellus [28]): 9.31%; Variation (Cavia porcellus [29]): 22.81%; Variation (Cavia porcellus [35]): 42.89%; Variation (Cavia porcellus [38]): 45.61%
